T cruzi inh = inhibitors of intracellular T. cruzi growth, primary screen, luminescence, NIH3T3 host cells | T. cruzi beta-gal in NIH3T3, 90 h | inhibition, % (no concentration beside the values) | hit rate 1.4% among 300,000 | AID 1885, 2009;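 active = mean inhibition across valid replicates above about 55%, limit read from the data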;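 also: signal also drops with host cell toxicity which is not excluded here; 0% = plate median of DMSO wells and 100% = zero luminescence signal; higher percent means less beta-gal luminescence so fewer parasites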
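Assay system: NIH/3T3 host cells with β-galactosidase reporter T. cruzi; input: 5,000 host fibroblasts per well; compound: single 50 nL compound addition per well in DMSO; timing: ≥90 h infection period, 3 h prior cell attachment; measured by: GalScreen β-gal luminescence, detergent lysis, 60 min; evaluation: percent inhibition of parasite-derived β-gal signal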
ARNT-TACC3 inh = disruptors of ARNT/TACC3 protein interaction, primary screen, biochemical, AlphaScreen, single concentration | AlphaScreen His-ARNT PAS-B/GST-TACC3 binding, luminescence; TACC3 fragment carries E629A point mutation | Transforming acidic coiled-coil-containing protein 3 (Homo sapiens), Q9Y6A5 | hit rate 0.66% among 390,000 | inhibition, % at 9.99 µM;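 active = mean inhibition of replicates at least 50% and at least half of replicates each reaching 50%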;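 also: 0% = complete ARNT plus TACC3 wells and 100% = ARNT alone without TACC3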
AI-2 QS mod = Vibrio harveyi AI-2 quorum sensing modulators, primary screen, JMH597 strain, luminescence/OD600 ratio; Vibrio harveyi JMH597 AI-2 luminescence/OD600 ratio, 9 h; active compounds read low; strain lacks LuxN and CqsS sensors; 0 = neutral-control median; activity change, % at 7.5 µM; hit rate 0.4% among 300,000; in the data active = activity change below about -75%, passing the limit was not always enough;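 also: luminescence divided by OD600 gain over 9 h not by final OD600 alone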
HIF act = HIF pathway transcriptional activators, primary screen, cell-based, U2OS HRE-luciferase, luminescence | activation, % at 7.5 µM (by protocol) | U2OS HRE-luciferase reporter; normalized: DMSO 0%, desferrioxamine 100% | hit rate 0.32% among 300,000;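 active = mean activation of at least 10% of the iron chelator positive control signal, with at least half of replicates also reaching 10%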
* hit, by the source's call. Most compounds without a hit are left out; they make up all but 2% or so of the library.

How did COCCN=c1scc(-c2cc(OC)ccc2OC)n1/N=C/c1c[nH]c2ccccc12 do in these assays?
T cruzi inh: 45; ARNT-TACC3 inh: 7; AI-2 QS mod: 13; HIF act: 0

What do the screens show for `CO[C@@H]1CN(C)C(=O)c2cc(NC(C)=O)ccc2OC[C@@H](C)N(C(=O)c2ccccc2F)C[C@H]1C`?
ARNT-TACC3 inh: -1

How did CCS(=O)(=O)Nc1ccc2c(c1)C(=O)N(C)[C@@H]1CC[C@@H](CC(=O)Nc3ccccc3)O[C@H]1CO2 do in these assays?
ARNT-TACC3 inh: -11

What do the screens show for `Cn1cnc(CCNC(=O)C[C@H]2CC[C@@H]3[C@H](COC[C@@H](O)CN3C(=O)Nc3ccccc3)O2)c1`?
ARNT-TACC3 inh: -1

How did C[C@@H]1CN([C@@H](C)CO)C(=O)c2cc(NC(=O)NC3CCCCC3)ccc2O[C@@H](C)CCCCO[C@@H]1CN(C)C(=O)Cc1ccccc1 do in these assays?
ARNT-TACC3 inh: -10

How did C=CC(=O)N1c2ccccc2Sc2ccc(NC(=O)OCC)cc21 do in these assays?
T cruzi inh: -12; ARNT-TACC3 inh: 9; AI-2 QS mod: 26; HIF act: 1

What do the screens show for `CCN(CC)c1ccc(/C=N/NC(=O)Cc2cccs2)c(O)c1`?
T cruzi inh: 39; ARNT-TACC3 inh: 32*; AI-2 QS mod: -6; HIF act: 2

Results for O=c1c2[nH]c3ccc(Br)cc3c2ncn1CCCn1ccnc1 ?
T cruzi inh: 8; ARNT-TACC3 inh: 79*; AI-2 QS mod: 20; HIF act: 0

Results for Cc1cccc(N2CCN(C(c3ccncc3)c3nnnn3C(C)(C)C)CC2)c1C (centres undefined) ?
T cruzi inh: 64*; ARNT-TACC3 inh: -3; AI-2 QS mod: 2; HIF act: -1

What do the screens show for `C[C@@H]1CN([C@@H](C)CO)C(=O)c2cccc(NC(=O)C3CCCCC3)c2O[C@H]1CN(C)Cc1ccc(C(=O)O)cc1`?
ARNT-TACC3 inh: -6

Results for N#Cc1c(=O)c2nc(NCc3ccccc3)ncc2n2ccccc12 ?
T cruzi inh: 4; ARNT-TACC3 inh: 53*; AI-2 QS mod: 40; HIF act: 0

What do the screens show for `COc1ccc(C(=O)Nc2nnc(C3=COCCO3)o2)cc1OC`?
T cruzi inh: 0; ARNT-TACC3 inh: 37*; AI-2 QS mod: 11; HIF act: 0

Results for CCCN1CCN(CCCNC(=O)c2cc3c(=O)oc4ccc(C)cc4c3s2)CC1 ?
T cruzi inh: 12; ARNT-TACC3 inh: 1; AI-2 QS mod: 5; HIF act: -1

Results for COCCNC(=O)c1sc2nc(-c3ccccc3)cn2c1C ?
T cruzi inh: 0; ARNT-TACC3 inh: -4; AI-2 QS mod: 10; HIF act: 71*

What do the screens show for `COc1ccc(-c2nc(NC(=O)c3c(C)noc3C)sc2C)cc1`?
ARNT-TACC3 inh: 2

How did Cc1ccc(NC(=O)Nc2ccccc2)cc1[N+](=O)[O-] do in these assays?
T cruzi inh: 21; AI-2 QS mod: 2; HIF act: 3

Results for OC(COc1ccccc1F)CN1CCC(Cc2ccccc2)CC1 (centres undefined) ?
T cruzi inh: 16; ARNT-TACC3 inh: 0; AI-2 QS mod: 19; HIF act: -1

How did CN(C)CCN(Cc1ccco1)C(=O)c1cc2c(Cl)nc3ccccc3c2s1 do in these assays?
T cruzi inh: 63*; ARNT-TACC3 inh: -13; AI-2 QS mod: 14; HIF act: 0

How did C=CCNC(=O)/C(=C/c1cn(-c2ccccc2)nc1-c1cccc([N+](=O)[O-])c1)NC(=O)c1ccccc1 do in these assays?
T cruzi inh: 17; ARNT-TACC3 inh: -10; AI-2 QS mod: 18; HIF act: 230*

Results for COc1ccc(S(=O)(=O)NCC(=O)Nc2ccc(F)cc2)cc1 ?
ARNT-TACC3 inh: -13

Results for C[C@H](CO)N1C[C@H](C)[C@H](CN(C)C(=O)Nc2ccnc(N3CCOCC3)c2)OCc2ccccc2-c2ccccc2C1=O ?
ARNT-TACC3 inh: 12*

What do the screens show for `COc1ccc(/C=N\NC(=S)SCN2C(=O)C3CCC(C)(C2=O)C3(C)C)cc1` (centres undefined)?
T cruzi inh: -13; ARNT-TACC3 inh: 7; AI-2 QS mod: 101; HIF act: 0

Results for CC(=O)Nc1ncnc2c1c(-c1ccc(Cl)cc1)nn2C(C)(C)C ?
T cruzi inh: 61*; ARNT-TACC3 inh: -31; AI-2 QS mod: 2; HIF act: 0

What do the screens show for `CN(CC(=O)Nc1ccccc1Cl)C(=O)COC(=O)c1ccc([N+](=O)[O-])s1`?
ARNT-TACC3 inh: 46*

How did O=C(C[C@H]1CC[C@H]2[C@@H](COC[C@@H](O)CN2S(=O)(=O)c2cccc(Cl)c2)O1)NCCCN1CCOCC1 do in these assays?
ARNT-TACC3 inh: 5

Results for Nc1ccc2nc(N3CCOCC3)sc2c1 ?
T cruzi inh: 76*; ARNT-TACC3 inh: 20; AI-2 QS mod: 14; HIF act: -3

What do the screens show for `COCc1nnc(NC(=O)c2ccc(S(=O)(=O)N3CCCCCC3)cc2)o1`?
T cruzi inh: -3; ARNT-TACC3 inh: 36; AI-2 QS mod: 40; HIF act: 0

What do the screens show for `O=C(O)c1ccc(NC(=S)NC(=O)c2cccc(COc3ccccc3)c2)cc1`?
T cruzi inh: -4; ARNT-TACC3 inh: -2; AI-2 QS mod: -2; HIF act: 0

What do the screens show for `C[C@H]1CN([C@@H](C)CO)C(=O)Cc2cc(NC(=O)Cc3ccccc3)ccc2O[C@H]1CN(C)Cc1ccncc1`?
ARNT-TACC3 inh: 19

What do the screens show for `Cc1cc(C)nc(Sc2ncnc(N)c2[N+](=O)[O-])n1`?
T cruzi inh: 21; ARNT-TACC3 inh: -3; AI-2 QS mod: -3; HIF act: 11*

Results for Nc1csnc1C(=O)O ?
T cruzi inh: -12; ARNT-TACC3 inh: 46*; AI-2 QS mod: 23; HIF act: 0

How did Oc1ccc(NC(=S)N=Nc2c(O)[nH]c3ccccc23)cc1 do in these assays?
T cruzi inh: -35; ARNT-TACC3 inh: 67*; AI-2 QS mod: 31; HIF act: 1

Results for CC(=NNc1nc2ccccc2o1)c1cc2ccccc2cn1 ?
ARNT-TACC3 inh: 5

How did Cc1noc(C)c1NC(=O)Nc1ccc2c(c1)C(=O)N([C@@H](C)CO)C[C@@H](C)[C@H](CN(C)C(=O)Nc1ccc(F)cc1)OCCCC[C@H](C)O2 do in these assays?
ARNT-TACC3 inh: -4

Results for CC(C)NC(=O)N(C)C[C@H]1Oc2ccc(NC(=O)C3CC3)cc2C(=O)N([C@@H](C)CO)C[C@H]1C ?
ARNT-TACC3 inh: -4

What do the screens show for `C/C=C/c1cnc2c(c1)C(=O)N([C@H](C)CO)C[C@@H](C)[C@H](CN(C)C(=O)NC1CCCC1)O2`?
ARNT-TACC3 inh: -10
